# Results collected from several papers.
# Compare with care: the assays were run in different laboratories.
# Target: MAP kinase-activated protein kinase 5 (MAPKAPK5, Homo sapiens, UniProt Q8IW41)
SMILES,test,setting,quantity,value
CCN(CC)c1ccc(C2=NNC(=O)CC2C)cc1[N+](=O)[O-] (stereo not drawn),"enzyme activity, inhibitor",10 µM,remaining activity,104%
C=CC(=O)Nc1cc(Nc2nccc(Nc3cc(Cl)c(F)cc3C(C)(C)O)n2)c(OC)cc1N1CC[C@@H](N(C)C)C1,"enzyme activity, inhibitor",1 µM,inhibition,19%
Cc1ccc(C(=O)Nc2ccc(CN3CCN(C)CC3)c(C(F)(F)F)c2)cc1C#Cc1cnc2cccnn12,"enzyme activity, inhibitor",23.5 nM,remaining activity,84%
COc1cc(Nc2cnc(C#N)c(O[C@H](C)CN(C)C)n2)ncc1-c1cnn(C)c1,"enzyme activity, inhibitor, radiometric",10 µM,remaining activity,97%
CO[C@@H](C)c1c(Nc2ccc([C@@H](N(C)C(=O)C3CCS(=O)(=O)CC3)C(F)(F)F)cc2)cnc2cc(Cl)nn12,"cell-free assay, competition with immobilised ligand",1 µM,remaining binding,100%
Cc1ccc(Nc2nccc(N(C)c3ccc4c(C)n(C)nc4c3)n2)cc1S(N)(=O)=O,"enzyme activity, inhibitor",10 µM,inhibition,4%
COc1cc2ncnc(Nc3ccc(Oc4ccccc4)cc3C)c2cc1OC,"enzyme activity, inhibitor",1 µM,inhibition,3%
Cn1cnc(Br)c1C1=CN(c2ncnc3[nH]cnc23)CCS1,"enzyme activity, inhibitor, radiometric",50 nM,inhibition,20.3%
CC(C)c1ccc(NC(=O)c2cccs2)c(-c2nc3ccccc3[nH]c2=O)c1,"enzyme activity, inhibitor",1 µM,activity vs control,106%
FC(F)c1nc2ccccc2n1-c1nc(N2CCOCC2)nc(N2CCOCC2)n1,"enzyme activity, inhibitor",10 µM,remaining activity,82%
COCCOc1nc(-c2ccc(Cl)nc2)nc2c1CN(C(=O)c1ncn3ccccc13)CC2,"cell-free assay, competition with immobilised ligand",0.1 µM,remaining binding,100%
CN1CC(Oc2cnc(C#N)cc2-c2ccn3nc(NC(=O)C4CC4)cc3c2)C1,"enzyme activity, inhibitor",1 µM,inhibition,-14%
CC1=C(C#N)C(c2ccc3c(c2)c(NC(=O)c2ccccc2C)nn3C)C(C#N)=C(C)N1,"cell-free assay, competition with immobilised ligand",1 µM,remaining binding,100%
O=C(Nc1cnn(-c2csc(C(=O)NC3COC3)c2)c1)Nc1c(F)cccc1Cl,"enzyme activity, inhibitor",5 µM,remaining activity,99.7%
CN(c1ncccc1CNc1nc(Nc2ccc3c(c2)CC(=O)N3)ncc1C(F)(F)F)S(C)(=O)=O,"enzyme activity, inhibitor",1 µM,inhibition,0%
CC(C)(C)c1nc(-c2cccc(NS(=O)(=O)c3c(F)cccc3F)c2F)c(-c2ccnc(N)n2)s1,"enzyme activity, inhibitor, radiometric",1 µM,remaining activity,37%
CCCOc1ccc(OC)c(F)c1C(=O)c1ccc(C(=O)N[C@@H]2CNC[C@H]2NC(=O)c2ccc3[nH]ncc3c2)cc1,"enzyme activity, inhibitor",10 µM,remaining activity,91%
COc1ccc2cc(OCC3(C(=O)O)CN(C(=O)c4ccc(F)cc4)C3)ccc2c1,"cell-free assay, competition with immobilised ligand",1 µM,remaining binding,76%
C[C@@H]1CCN(C(=O)CC#N)C[C@@H]1N(C)c1ncnc2[nH]ccc12,"cell-free assay, inhibitor",0.5 µM,remaining signal,97.3%
CNCc1ccc(-c2cc(-c3nc(-c4ccc(S(=O)(=O)C(C)C)cc4)cnc3N)on2)cc1,"enzyme activity, inhibitor",0.4 µM,inhibition,0%
O=C1Nc2ccc(Cl)cc2C1=Cc1cc(Cl)c(O)c(Cl)c1,cell-free assay,0.5 µM,remaining signal,92.4%
C[C@H](NC(=O)c1cnc2n1[C@](C)(Cc1ccc(C#N)cc1)C(=O)N2c1cc(Cl)c(F)c(Cl)c1)C(=O)NC1(c2ccccn2)CC1,"cell-free assay, competition with immobilised ligand",1 µM,remaining binding,96%
CNC(=O)c1cc(Oc2ccc(NC(=O)Nc3ccc(Cl)c(C(F)(F)F)c3)cc2)ccn1,"enzyme activity, inhibitor",0.3 µM,inhibition,18%
Cc1ccc(NC(=O)c2ccc(C)c(C(F)(F)F)c2)cc1C#Cc1nn(C2CCC(O)CC2)c2ncnc(N)c12 (stereo not drawn),cell-free assay,10 µM,remaining signal,77%
O=C1NC(=O)c2cc(Nc3ccc(F)cc3)c(Nc3ccc(F)cc3)cc21,cell-free assay,0.5 µM,remaining signal,93.4%
FC(F)(F)Oc1cccc(-c2cnc3ccc(-c4ccncc4)nn23)c1,"enzyme activity, inhibitor, radiometric",1 µM,activity vs control,85%
CC/C(=N\NC(=O)NCc1cccc(O)c1)c1ccc(O)c(C)c1O,"enzyme activity, inhibitor",0.1 µM,inhibition,-8%
CN(C)c1ncnc(-c2ccc3nc(Nc4cc(CN5CCN(C(=O)CC(F)(F)F)CC5)ccn4)[nH]c3c2)c1Cl,"cell-free assay, competition with immobilised ligand",1 µM,remaining binding,96%
Cc1ccc(C(=O)NCc2ccsc2)cc1C#Cc1cn(C(C)C)c2ncnc(N)c12,"enzyme activity, inhibitor",1 µM,activity vs control,92%
O=C1CCc2cc(Nc3cc(OC4CCOCC4)c([N+](=O)[O-])cc3Cl)ccc2N1,"cell-free assay, competition with immobilised ligand",1 µM,remaining binding,78%
Nc1nc(NC2CCCCC2)sc1C(=O)c1ccccc1,"enzyme activity, inhibitor",10 µM,remaining activity,96%
O=c1nc(-c2ccccn2)sc2ccccc12,"binding, competition with immobilised ligand",1 µM,remaining binding,92%
CC(C)(C)C(=O)c1sc(NC2CCCCC2)nc1N,"enzyme activity, inhibitor",10 µM,remaining activity,103%
